Experimental data from ChEMBL document CHEMBL3046500, “Secondary metabolites from Glycine soja and their growth inhibitory effect against Spodoptera litura” (J Agric Food Chem, 2011).
Activity calls are given as the source filed them. No cut-off for these calls is given here.

What was measured:
[1] = test system: Spodoptera litura; assay: Drug metabolism in fourth instar larval stage of Spodoptera litura assessed in excrements after feeding diet containing compound by HPLC analysis; format: ADME, organism-based; conditions: in vivo, po
In short: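 Excrement from treated and control larvae was collected separately, extracted with methanol under ultrasonication (3 × 20 min), centrifuged, and the supernatant run on RP-18 HPLC (250 × 4.6 mm, 5 μm) at 30 °C and 1.0 mL/min. Elution used a water/methanol gradient set per analyte over 0–30 min, then 95% methanol. DAD read at 210/238/254/280 nm; TLC (CHCl3/MeOH 4:1) for a non-UV-absorbing analyte.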

[2] = test system: Spodoptera litura; assay: Insecticidal activity against fourth instar larval stage of Spodoptera litura in glandless fresh cabbage leaves assessed as growth inhibition measured 3 days after feeding diet containing compound; format: functional, organism-based
In short: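 Larvae starved 4 h, weighed, then placed on treated material for 4 h. They were then moved to fresh untreated leaves or artificial diet. This was repeated every 24 h, with each larva's weight recorded. Seven replicates per treatment; whole experiment run three times.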

[3] = test system: Spodoptera litura; assay: Antifeedant activity against fourth instar larval stage of Spodoptera litura on fresh cabbage leaves; format: functional, organism-based

O=c1c(-c2ccc(O)cc2)coc2cc(O)cc(O)c12 [GENISTEIN]
Drug metabolism [1]: Active
growth inhibition (GI) [2]: inactive
Activity [3]: inactive

O=c1c(-c2ccc(O)cc2)coc2cc(O)ccc12 [DAIDZEIN]
Drug metabolism [1]: Not Active
growth inhibition (GI) [2]: Active
Activity [3]: inactive

O=c1c(-c2ccc(O)cc2)coc2cc(O[C@@H]3O[C@H](CO)[C@@H](O)[C@H](O)[C@H]3O)cc(O)c12 [GENISTIN]
Drug metabolism [1]: Active
growth inhibition (GI) [2]: inactive
Activity [3]: inactive

CO[C@H]1[C@H](O)[C@@H](O)[C@@H](O)[C@H](O)[C@@H]1O [METHYLINOSITOL]
Drug metabolism [1]: Active
growth inhibition (GI) [2]: inactive
Activity [3]: inactive
